Hits are enriched below; roughly 6.8% of the tested compounds scored in any of these assays.
HCV core dimer: inhibitors of HCV core protein dimerization, primary screen, biochemical, TR-FRET, high-throughput; TR-FRET GST/Flag-core106 dimerization, 1536-well; inhibition, % at 5 µM; 300,000 compounds, 0.33% hits;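 active means inhibition above the mean of all tested compounds plus 3 SD, set per screening campaign, cut at about 45% in these data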
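Assay system: Tagged HCV core106 pair (GST and Flag) | Buffer or medium: KF-containing HEPES buffer, pH 7.45, DTT, CHAPS, BSA | Also added: Eu donor and XL665 acceptor anti-tag antibodies | Dosing: One concentration, 5 µM, in 0.5% DMSO | Timing: 4 h at 22.5 °C | Technique: TR-FRET 671 and 617 nm emission | Repeats: Singlicate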
HSF1 activator: HSF-1 activators, primary screen, NIH3T3-HGL cells, MG132 stress, luminescence, single point; NIH3T3-HGL HSF-1 luciferase reporter, 8 h; 100% = twice DMSO control signal; activation, % at 9 µM; 300,000 compounds, 1.7% hits; AID 504408, 2011;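 active means mean replicate activation of at least 50% with a set share of replicates each reaching 50%; inconclusive means only one of those two conditions met; inactive means mean below 50% and too few replicates reaching it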;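 further: 0% = median of the neutral control wells and 100% = twice that signal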
HSF1 inhib: HSF1 inhibitors in luciferase reporter cells, primary screen, cell-based, NIH3T3, luminescence; AID 2098, 2009; 300,000 compounds, 0.77% hits; NIH3T3-HGL HSE-luciferase, MG132-induced, luminescence 8 h; hits give low values; activity change, negative = inhibition, % at 7.5 µM (by protocol);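 active means more than half of replicate wells show activity change below -50%, luminescence cut by over half; inconclusive means some wells, but at most half, below -50%; inactive means no replicate well below -50%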;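 further: luciferase reports HSF-1 transcriptional activity via heat shock element; 0% = median of DMSO wells and -100% = zero luminescence signal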
PHOSPHO1 block: PubChem AID 1565; Phosphoethanolamine/phosphocholine phosphatase (Homo sapiens), Q8TCT1; recombinant PHOSPHO1, absorbance phosphatase assay; inhibition, % at 13.3 µM; 290,000 compounds, 1.1% hits; in the data active means inhibition above about 60%
Target sequence (Q8TCT1 whole entry, looked up): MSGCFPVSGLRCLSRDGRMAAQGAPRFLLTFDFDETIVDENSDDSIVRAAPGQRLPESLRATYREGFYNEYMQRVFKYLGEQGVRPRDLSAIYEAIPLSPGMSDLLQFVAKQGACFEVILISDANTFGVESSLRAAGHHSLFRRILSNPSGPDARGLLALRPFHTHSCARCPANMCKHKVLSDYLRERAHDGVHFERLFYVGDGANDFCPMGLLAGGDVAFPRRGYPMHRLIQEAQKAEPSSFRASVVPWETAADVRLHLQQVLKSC
ALR inh: inhibitors of human ALR sulfhydryl oxidase, primary screen, biochemical, H2O2 detection, HRP-luminol luminescence, single point. purified ALR, DTT oxidation. inhibition, % (test concentration not listed). 290,000 compounds, 3.8% hits. AID 485317, 2010;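 active means mean replicate inhibition above about 79%, with every replicate also reaching it, limit read from the data; inconclusive means only one of the two criteria met; inactive means mean below limit and not every replicate reaching it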
Target sequence (P55789 whole entry, looked up): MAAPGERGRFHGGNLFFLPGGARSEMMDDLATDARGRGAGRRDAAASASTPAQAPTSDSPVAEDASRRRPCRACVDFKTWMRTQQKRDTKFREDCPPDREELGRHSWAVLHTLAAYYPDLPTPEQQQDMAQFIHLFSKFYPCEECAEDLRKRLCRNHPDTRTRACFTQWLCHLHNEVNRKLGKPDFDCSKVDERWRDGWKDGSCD
AI-2 QS modul: Vibrio harveyi AI-2 quorum sensing modulators, primary screen, JMH597 strain, luminescence/OD600 ratio. Vibrio harveyi JMH597 AI-2 luminescence/OD600 ratio, 9 h; hits give low values; strain lacks LuxN and CqsS sensors; 0 = neutral-control median. activity change, % at 7.5 µM. 300,000 compounds, 0.4% hits. AID 2094, 2009; in the data active means activity change below about -75%, passing the limit was not always enough; inconclusive means no clear call, values can overlap the other calls;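 further: luminescence divided by OD600 gain over 9 h not by final OD600 alone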
JMH597 growth: Vibrio harveyi growth inhibition, confirmation, counter-screen for AI-2 quorum sensing project, JMH597 strain, OD600 absorbance; growth inhibition, % at 7.5 µM; shares compounds with AI-2 QS modul; 9 h; lacks LuxN and CqsS sensors; 750 compounds, 1% hits;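 active means every replicate shows growth inhibition above 50%; inconclusive means at least half, but not all, replicates pass that cutoff; inactive means fewer than half of replicates pass it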
BB721 const-QS lum: luminescence inhibition in constitutive-on V. harveyi, confirmation, counter-screen for LuxS inhibitor project, strain BB721, luminescence readout; 750 compounds, 95% hits; Vibrio harveyi BB721 luminescence, 9 h; AID 2727, 2010; shares compounds with AI-2 QS modul; inhibition, % at 7.5 µM;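 active means inhibition above about 80% in every replicate, not just on average, limit read from the data; inconclusive means at least half of replicates past the limit, but not all; inactive means fewer than half of replicates past the limit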
BB721 growth: growth inhibition of V. harveyi BB721, confirmation, cytotoxicity control for AI-2 quorum sensing inhibitors, strain BB721, absorbance OD600; 750 compounds, 3% hits; Vibrio harveyi BB721 growth, 9 h; AID 2728, 2010; growth inhibition, % at 7.5 µM; shares compounds with AI-2 QS modul;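 active means every replicate shows growth inhibition above 50%; inconclusive means at least half but not all replicates above 50% inhibition; inactive means under half of replicates above 50% inhibition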
AI-2 QS JMH597: Vibrio harveyi AI-2 signaling luminescence modulation – JMH597 strain, confirmation; shares compounds with AI-2 QS modul; Vibrio harveyi JMH597 AI-2 quorum sensing luminescence, 9 h; luxN and CqsS knockout, AI-2 only; inhibition, % at 7.5 µM; 750 compounds, 97% hits;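 active means every replicate shows more than 75% inhibition of signal versus neutral control wells; inconclusive means half to three quarters of replicates exceed 75% inhibition; inactive means fewer than half of replicates exceed 75% inhibition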
The depositor's hits bear a star.

Screening Cc1ccccc1-c1nnc(SCc2ccc(F)cc2)o1 returned HCV core dimer -3, HSF1 activator 22, HSF1 inhib 15, PHOSPHO1 block -27, ALR inh -20, AI-2 QS modul -92*, JMH597 growth 24, BB721 const-QS lum 97*, BB721 growth 69 and AI-2 QS JMH597 97*.
`O=[N+]([O-])c1ccc(OCC(O)CN2CCN(c3ccccc3F)CC2)cc1` (configuration not stated) gave HCV core dimer -11, HSF1 activator -2, HSF1 inhib 7, PHOSPHO1 block 3, ALR inh -12 and AI-2 QS modul 3.
Oc1ccc(C[C@@H]2CNC(=S)N2CCCCC2CCCCC2)cc1 was read as HCV core dimer 0, HSF1 activator 5, HSF1 inhib 3, PHOSPHO1 block 39, ALR inh 11, AI-2 QS modul -92*, JMH597 growth 1, BB721 const-QS lum 92*, BB721 growth -20 and AI-2 QS JMH597 96*.
Screening Cc1cc(NS(=O)(=O)c2ccc(NC(=O)CCc3ccccc3)cc2)no1 returned HCV core dimer 4, HSF1 activator -13, HSF1 inhib -13, PHOSPHO1 block 11, ALR inh -11, AI-2 QS modul -91*, JMH597 growth 21, BB721 const-QS lum 95*, BB721 growth 17 and AI-2 QS JMH597 97*.
For CC1CC(C)CN(S(=O)(=O)c2ccc3c(c2)CCN3C(=O)C2CC2)C1 (configuration not stated) the results were HCV core dimer 5, HSF1 activator 2, HSF1 inhib 5, PHOSPHO1 block 33, ALR inh -1 and AI-2 QS modul 5.
`COc1ccc(C(CC(=O)Nc2ccccn2)N2Cc3ccccc3C2=O)cc1OC` (configuration not stated) gave HCV core dimer 0, HSF1 activator 2, HSF1 inhib 1, PHOSPHO1 block 38, ALR inh -2 and AI-2 QS modul 16.
O=C(NCc1ccc2c(c1)OCO2)Nc1cccc(Cl)c1 was read as HCV core dimer -8, HSF1 activator 32, HSF1 inhib 5, PHOSPHO1 block 8, AI-2 QS modul -91*, JMH597 growth 20, BB721 const-QS lum 99*, BB721 growth 33 and AI-2 QS JMH597 99*.
For COC(=O)C1CCCCN1C(=O)c1cc(COc2cccc3cnccc23)on1 (configuration not stated) the results were HCV core dimer 4, HSF1 activator -17, HSF1 inhib -24, PHOSPHO1 block 46, ALR inh -23, AI-2 QS modul -91*, JMH597 growth 8, BB721 const-QS lum 92*, BB721 growth 25 and AI-2 QS JMH597 95*.
For CCOC(=O)c1c(N)sc(N)c1C(=O)OCC the results were HCV core dimer -21, HSF1 activator 2, HSF1 inhib -7, PHOSPHO1 block -3, ALR inh 22 and AI-2 QS modul 23.
COc1ccc(N2CCN(C(=O)c3ccc4c(c3)NC(=O)C(CSCc3cccc(F)c3)N4)CC2)cc1 (configuration not stated) was read as HCV core dimer 34, HSF1 activator 3, HSF1 inhib -3, PHOSPHO1 block -6, ALR inh -12 and AI-2 QS modul 20.
For Cc1ccccc1OCCC(=O)Nc1ccc(F)c(Cl)c1 the results were HCV core dimer 6, HSF1 activator 6, HSF1 inhib -5, PHOSPHO1 block 5, ALR inh -34, AI-2 QS modul -93*, JMH597 growth 22, BB721 const-QS lum 97*, BB721 growth 31 and AI-2 QS JMH597 98*.
O=C(O)CSc1c2c(nc3cc(C(=O)Nc4ccc(F)c(Cl)c4)ccc13)CCCC2 was read as HCV core dimer 4, HSF1 activator -26, HSF1 inhib -7, PHOSPHO1 block 32, ALR inh 2 and AI-2 QS modul 11.
`Cc1cccc(-n2nnc(C(=O)N3CCc4ccccc4C3)c2N)c1` gave HCV core dimer 0, HSF1 activator 7, HSF1 inhib 4, PHOSPHO1 block 44, ALR inh 0, AI-2 QS modul -82*, JMH597 growth 39, BB721 const-QS lum 92*, BB721 growth inconclusive and AI-2 QS JMH597 95*.
Screening O=C(/C=C/c1ccccc1Cl)Nn1cnc2ccccc2c1=O returned HCV core dimer -4, HSF1 activator 16, HSF1 inhib -1, PHOSPHO1 block -15, ALR inh -12, AI-2 QS modul -78*, JMH597 growth 19, BB721 const-QS lum 96*, BB721 growth 0 and AI-2 QS JMH597 98*.
Cc1ccc(C2(C)NC(=O)N(CC(=O)Nc3ccc4c(c3)OCO4)C2=O)cc1 (configuration not stated) was read as HCV core dimer 2, HSF1 activator 5, HSF1 inhib -2, PHOSPHO1 block -22, ALR inh -9, AI-2 QS modul -95*, JMH597 growth 11, BB721 const-QS lum 97*, BB721 growth 51 and AI-2 QS JMH597 98*.
For O=C(NC1CCCN(C2Cc3ccccc3C2)C1)c1ccc(F)cc1Cl (configuration not stated) the results were HCV core dimer 1, HSF1 activator -2, HSF1 inhib -4, PHOSPHO1 block -27, ALR inh -8 and AI-2 QS modul 13.
Screening CCC1(c2ccccc2)NC(=O)N(CC(=O)Nc2ccc3c(c2)OCO3)C1=O (configuration not stated) returned HCV core dimer -3, HSF1 activator -10, HSF1 inhib -17, PHOSPHO1 block 19, ALR inh 4, AI-2 QS modul -93*, JMH597 growth 28, BB721 const-QS lum 96*, BB721 growth 30 and AI-2 QS JMH597 97*.
`Nc1cc2sc(-c3ccc(C(=O)O)cc3)nc2cc1Cl` gave HCV core dimer 18, HSF1 activator -8, HSF1 inhib -3, PHOSPHO1 block -2, ALR inh -21 and AI-2 QS modul 4.
For Oc1ccc(Cl)cc1CNc1nccs1 the results were HCV core dimer -7, HSF1 activator -4, HSF1 inhib 1, PHOSPHO1 block 14, ALR inh 74, AI-2 QS modul -79*, JMH597 growth 26, BB721 const-QS lum 92*, BB721 growth 38 and AI-2 QS JMH597 92*.
